In brackets after ≈: the same amount, converted by molar mass. Numbered stars: 1 amine (or outer) side, 2 acyl side, 3 side chain; on linkers, the order of the positions; unused ones are H or OH. Peptide text beside a SMILES is read from it. * marks the point of attachment. Piperazinyl(4-(2,3-Cl2Ph)) = Clc1cccc(N2CCN(*)CC2)c1Cl; Thiocarbamoyl(N-4-ClPh) = S=C(Nc1ccc(Cl)cc1)*; X1 = Fc1ccc2c(C3CCN(*)CC3)noc2c1; NH(2-F-phenyl) = Fc1ccccc1N*; CO = O=C([*:1])[*:2]; OcHex = C1CCC(O*)CC1
What was measured:
Assay type in all cases: functional
[1] = system: Xanthomonas oryzae; experiment: Antibacterial activity against Xanthomonas oryzae at 30 ug/ml after 24 hrs by agar well diffusion method; conditions: read-out: DIZ
[2] = system: Aspergillus flavus; experiment: Antifungal activity against Aspergillus flavus at 30 ug/ml after 72 hrs by agar well diffusion method; conditions: read-out: DIZ
Method in brief: (§1)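 Fungal well diffusion. Inocula were subcultured in nutrient broth for one day, then spread on solidified medium. Compounds were made as a 1 mg/mL DMSO stock and diluted to 30 µg/mL final. Each 6 mm well got 0.1 mL. Controls were bavistin (reference) and DMSO (negative). Plates stood for 3 days at room temperature. Inhibition zone was measured in mm as the mean of three determinations.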

[3] = system: Aspergillus flavus; experiment: Antifungal activity against Aspergillus flavus after 72 hrs by microdilution method
[4] = system: Aspergillus niger; experiment: Antifungal activity against Aspergillus niger at 30 ug/ml after 72 hrs by agar well diffusion method; conditions: read-out: DIZ; method in brief: as §1
[5] = system: Escherichia coli; experiment: Antibacterial activity against Escherichia coli at 30 ug/ml after 24 hrs by agar well diffusion method; conditions: read-out: DIZ
Method in brief: (§2)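 Agar well diffusion. Inocula were grown in nutrient broth at 37 °C for 24 h, then subcultured in nutrient broth at room temperature. Compounds were made as a 1 mg/mL DMSO stock and diluted to 30 µg/mL final. Nutrient agar plates were spread-inoculated and 6 mm wells each got 0.1 mL. Controls were amoxicillin (reference) and DMSO (negative). Incubation was 24 h at 37 °C. Inhibition zone was measured in mm as the mean of three determinations.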

[6] = system: Staphylococcus aureus; experiment: Antibacterial activity against coagulase-positive Staphylococcus aureus at 30 ug/ml after 24 hrs by agar well diffusion method; conditions: read-out: DIZ; method in brief: as §2
[7] = system: Fusarium oxysporum; experiment: Antifungal activity against Fusarium oxysporum after 72 hrs by microdilution method
[8] = system: Fusarium oxysporum; experiment: Ratio of bavistin MIC to compound MIC for Fusarium oxysporum after 72 hrs by microdilution method
[9] = system: Aspergillus niger; experiment: Antifungal activity against Aspergillus niger after 72 hrs by microdilution method
[10] = system: Aspergillus niger; experiment: Ratio of bavistin MIC to compound MIC for Aspergillus niger after 72 hrs by microdilution method
[11] = system: Aspergillus flavus; experiment: Ratio of bavistin MIC to compound MIC for Aspergillus flavus after 72 hrs by microdilution method
[12] = system: Fusarium oxysporum; experiment: Antifungal activity against Fusarium oxysporum at 30 ug/ml after 72 hrs by agar well diffusion method; conditions: read-out: DIZ; method in brief: as §1
[13] = system: Klebsiella pneumoniae; experiment: Antibacterial activity against Klebsiella pneumoniae at 30 ug/ml after 24 hrs by agar well diffusion method; conditions: read-out: DIZ; method in brief: as §2

Row | Structure (SMILES) | zone of inhibition at 30 µg/mL [1] | zone of inhibition at 30 µg/mL [2] | MIC [3] | zone of inhibition at 30 µg/mL [4] | zone of inhibition at 30 µg/mL [5] | zone of inhibition at 30 µg/mL [6] | MIC [7] | Ratio [8] | MIC [9] | Ratio [10] | Ratio [11] | zone of inhibition at 30 µg/mL [12] | zone of inhibition at 30 µg/mL [13]
1 | CC(C)[C@H](NC(=O)CNC(=O)[C@@H]1CCCN1C(=O)[C@H](Cc1ccccc1)NC(=O)CNC(=O)[C@H](CCC(=O)OC1CCCCC1)NC(=O)CNC(=O)Nc1ccccc1F)C(=O)NCC(=O)N[C@H](C(=O)N1CCC[C@H]1C(=O)NCC(=O)N[C@H](C(=O)NCC(=O)N[C@H](C(=O)N1CCC[C@H]1C(=O)NCC(=O)N[C@H](C(=O)NCC(=O)N[C@H](C(=O)N1CCC[C@H]1C(=O)NCC(=O)N[C@@H](Cc1ccccc1)C(=O)NCC(=O)N[C@@H](Cc1ccccc1)C(=O)N1CCC[C@H]1C(=O)NCC(=O)N[C@@H](Cc1ccccc1)C(=O)NCC(=O)N[C@@H](Cc1ccccc1)C(=O)N1CCC[C@H]1C(=O)N1CCC(c2noc3cc(F)ccc23)CC1)C(C)C)C(C)C)C(C)C)C(C)C)C(C)C ({NH(2-F-phenyl)-CO}-GE(OcHex)GFPGVGVPGVGVPGVGVPGFGFPGFGFP-X1) | 21 mm | 43 mm | 1.25 µg/mL (≈ 0.395 µM) | 46 mm | 24 mm | 22 mm | 1.5 µg/mL (≈ 0.474 µM) | 10 | 1.25 µg/mL (≈ 0.395 µM) | 10 | 10 | 44 mm | 22 mm
2 | CC(C)[C@H](NC(=O)CNC(=O)[C@@H]1CCCN1C(=O)[C@H](Cc1ccccc1)NC(=O)CNC(=O)[C@H](CCC(=O)OC1CCCCC1)NC(=O)CNC(=O)Nc1ccccc1F)C(=O)NCC(=O)N[C@H](C(=O)N1CCC[C@H]1C(=O)NCC(=O)N[C@H](C(=O)NCC(=O)N[C@@H](Cc1ccccc1)C(=O)N1CCC[C@H]1C(=O)NCC(=O)N[C@@H](Cc1ccccc1)C(=O)NCC(=O)N[C@@H](Cc1ccccc1)C(=O)N1CCC[C@H]1C(=O)NCC(=O)N[C@H](C(=O)NCC(=O)N[C@H](C(=O)N1CCC[C@H]1C(=O)NCC(=O)N[C@H](C(=O)NCC(=O)N[C@@H](Cc1ccccc1)C(=O)N1CCC[C@H]1C(=O)N1CCN(c2cccc(Cl)c2Cl)CC1)C(C)C)C(C)C)C(C)C)C(C)C)C(C)C ({NH(2-F-phenyl)-CO}-GE(OcHex)GFPGVGVPGVGFPGFGFPGVGVPGVGFP-{Piperazinyl(4-(2,3-Cl2Ph))}) | 19 mm | 42 mm | 1.75 µg/mL (≈ 0.551 µM) | 48 mm | 22 mm | 20 mm | 2 µg/mL (≈ 0.629 µM) | 10 | 2 µg/mL (≈ 0.629 µM) | 10 | 10 | 43 mm | 21 mm
3 | CC(C)[C@H](NC(=O)CNC(=O)[C@@H]1CCCN1C(=O)[C@H](Cc1ccccc1)NC(=O)CNC(=O)[C@H](CCC(=O)OC1CCCCC1)NC(=O)CNC(=S)Nc1ccc(Cl)cc1)C(=O)NCC(=O)N[C@H](C(=O)N1CCC[C@H]1C(=O)NCC(=O)N[C@H](C(=O)NCC(=O)N[C@@H](Cc1ccccc1)C(=O)N1CCC[C@H]1C(=O)NCC(=O)N[C@@H](Cc1ccccc1)C(=O)NCC(=O)N[C@@H](Cc1ccccc1)C(=O)N1CCC[C@H]1C(=O)NCC(=O)N[C@H](C(=O)NCC(=O)N[C@H](C(=O)N1CCC[C@H]1C(=O)NCC(=O)N[C@H](C(=O)NCC(=O)N[C@@H](Cc1ccccc1)C(=O)N1CCC[C@H]1C(=O)N1CCN(c2cccc(Cl)c2Cl)CC1)C(C)C)C(C)C)C(C)C)C(C)C)C(C)C ({Thiocarbamoyl(N-4-ClPh)}-GE(OcHex)GFPGVGVPGVGFPGFGFPGVGVPGVGFP-{Piperazinyl(4-(2,3-Cl2Ph))}) | 16 mm | 39 mm | 2.5 µg/mL (≈ 0.779 µM) | 44 mm | 19 mm | 16 mm | 3 µg/mL (≈ 0.935 µM) | 10 | 2.5 µg/mL (≈ 0.779 µM) | 10 | 10 | 40 mm | 18 mm

Source: ChEMBL document CHEMBL1932971, “Synthesis of uriedo and thiouriedo derivatives of peptide conjugated heterocycles - A new class of promising antimicrobials” (2012)
